Experimental data from different studies.

| SMILES | system | setting | Tmax [h] |
| --- | --- | --- | --- |
| CC(C)(O)[C@H]1CC[C@H](Nc2ccc3ncc(-c4cccc(C(F)(F)F)c4)n3n2)CC1 | female Sprague-Dawley rat, plasma | oral, 40 mg/kg | 1 |
| O=C(O)CCS(=O)(=O)O | male Sprague-Dawley rat, plasma | intravenous, 10 mg/kg | 0.083 |
| Cc1c(-c2ccccc2)cccc1N1C(=O)c2cc(CN[C@H](C(=O)O)C(C)O)c(OCc3cccc(C#N)c3)cc2C1=O (some centres unmarked) | Sprague-Dawley rat, plasma | oral, 50 mg/kg | 0.53 |
| Oc1c(Br)cc(Cl)c2cccnc12 | Sprague-Dawley rat, plasma | subcutaneous, 10 mg/kg | 1.2 |
| N#Cc1ccc(Nc2nc(N)cc(Oc3c(F)cc(-c4ccc(C#N)cc4)cc3F)n2)cc1 | Sprague-Dawley rat, plasma | intravenous, 1 mg/kg | 0.08 |
| C=CC(=O)N1CC2CC(n3nc(-c4ccc(C(=O)Nc5ccccn5)cc4)c4c(N)ncnc43)CC2C1 (centres unmarked) | male Wistar rat, plasma | oral, 300 mg/kg | 4 |
| CC[C@H](C)[C@H](NC(=O)[C@H](Cc1ccccc1)NC(=O)[C@H](CCC(=O)O)NC(=O)[C@H](CCCNC(=N)N)NC(=O)[C@H](C)NC(=O)[C@H](C)NC(=O)[C@H](CCC(N)=O)NC(=O)[C@H](CCC(=O)O)NC(=O)[C@H](CCC(=O)O)NC(=O)[C@H](CC(C)C)NC(=O)[C@H](Cc1ccc(O)cc1)NC(=O)[C@H](CO)NC(=O)[C@H](CO)NC(=O)[C@@H](NC(=O)[C@H](CC(=O)O)NC(=O)[C@H](CO)NC(=O)[C@@H](NC(=O)[C@H](Cc1ccccc1)NC(=O)[C@@H](NC(=O)CNC(=O)[C@H](CCC(=O)O)NC(=O)[C@H](C)NC(=O)CCc1c[nH]cn1)[C@@H](C)O)[C@@H](C)O)C(C)C)C(=O)N[C@@H](C)C(=O)N[C@@H](Cc1c[nH]c2ccccc12)C(=O)N[C@@H](CC(C)C)C(=O)N[C@H](C(=O)N[C@@H](CCCNC(=N)N)C(=O)NCC(=O)N[C@@H](CCCNC(=N)N)C(=O)N[C@@H](CCCCNC(=O)COCCOCCNC(=O)COCCOCCNC(=O)CC[C@H](NC(=O)CCCCCCCCCCCCCCCCC(=O)O)C(=O)O)C(=O)O)C(C)C | rat, plasma | subcutaneous, 20 nmol/kg | 10 |
| CC(C)OC(=O)NC1CCN(Cc2cc(Cl)c3cccnc3c2O)CC1 | rat, blood | intraperitoneal, 30 mg/kg | 3 |
| CNCc1cc(-c2ccccc2F)n(S(=O)(=O)c2cccnc2)c1 | male Sprague-Dawley rat, plasma | oral, 10 mg/kg | 1 |
| CCc1cc(C(=O)NC)c2nccc(N3CCc4c(cc(Cn5ccnc5)cc4-c4cn(C)nc4C(F)(F)F)C3=O)c2c1 | male Sprague-Dawley rat, plasma | oral, 50 mg/kg, single dose | 0.8 |
| CCOC(=O)[C@@]12C[C@@H]1[C@@H](n1ccc3c(NC)nc(C#Cc4ccc(Cl)s4)nc31)[C@H](O)[C@@H]2O | male Sprague-Dawley rat, plasma | oral, 10 mg/kg | 1.17 |
| N#Cc1[nH]nnc1-c1cccc(-c2cc(F)cc(C(F)(F)F)c2)c1 | male Sprague-Dawley rat, plasma | oral, 10 mg/kg | 0.8 |
| O=C(Nc1cc(F)c(F)c(F)c1)c1ccc(F)c(S(=O)(=O)NCc2cccc(B(O)O)c2)c1 | male Sprague-Dawley rat, plasma | intravenous, 2 mg/kg | 0.08 |
| N#Cc1[nH]nnc1-c1csc(-c2ccc(Cl)cc2)n1 | male Sprague-Dawley rat, plasma | oral, 10 mg/kg | 1 |
| CNCc1cc(-c2ccccc2F)n(S(=O)(=O)c2cccnc2)c1 | Sprague-Dawley rat, plasma | oral, 10 mg/kg | ~1.1 |
| Cl.Clc1ccc2c(c1)nc(N1CCNCC1)n2Cc1ccccc1 | rat, plasma | oral, 5 mg/kg | 0.08 |
| COc1nc(-c2cc(C)c(N[C@@H](C)c3cc(F)cc(F)c3)nn2)ccc1-n1cnc(C)c1 | male Sprague-Dawley rat, plasma | oral, 5 mg/kg, single dose | 5.3 |
